Ten compounds from ChEMBL document CHEMBL1139860, “Cytotoxic germacranolides and acyclic diterpenoides from the seeds of Carpesium triste” (J Nat Prod, 2007) can be followed below.

A word on the IC50: it is the point on the concentration scale where inhibition reaches its midpoint. Read a low IC50 as greater potency.

Holding throughout (assay type): cell-based
The nature of assay [1]: Cytotoxicity against human SMMC7721 cells after 48 hrs. To be noted: SMMC-7721, 48 h. Put shortly:
(§1)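 SRB assay. Exponentially growing cells were seeded at 5 × 10^3 per well and incubated 24 h, then exposed 48 h to 5-6 concentrations per run, with vincristine sulfate as positive control. Extracted dye absorbance was read at 515 nm. Percent survival was calculated against untreated cells set at 100%. Done in triplicate.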

For the next assay, the system named is HL-60. Nature of the assay: Cytotoxicity against human HL60 cells after 48 hrs. As to conditions: HL-60, 48 h. In a few lines:
as §1

A short description of assay [2]: Cytotoxicity against human L02 cells after 48 hrs. To be noted: L02, 48 h. In a few lines:
as §1

SMILES strings stand for the structures. Values after ≈ are worked out from the molar mass of the structure shown. A value given as a limit tells only on which side of the number the result lay.

For `C=C1C(=O)O[C@H]2[C@H]1[C@@H](OC(=O)/C(C)=C\C)C(=O)[C@H](C)CCC[C@](C)(O)[C@@H]2OC(=O)C(C)C`, the 50% inhibitory concentration (IC50) in assay [1] came to 46.3 µg/mL (≈ 103 µM); in the assay on HL-60 it was 3.4 µg/mL (≈ 7.55 µM); in assay [2] it was 72.4 µg/mL (≈ 161 µM).

For `C=C1C(=O)O[C@H]2[C@H]1[C@@H](OC(=O)C(C)C)[C@H](O)[C@H](C)CCC(=O)[C@](C)(O)[C@@H]2OC(=O)C(C)C`, the IC50 in assay [1] worked out at 33.5 µg/mL (≈ 73.7 µM); in the assay on HL-60, 3.2 µg/mL (≈ 7.04 µM); in assay [2], 42.3 µg/mL (≈ 93.1 µM).

Consider `CC(=O)OC/C(=C\CC/C(C)=C/CO)CCC[C@H](C)[C@H](O)CC=C(C)C`, for which the IC50 (in assay [1]; in the assay with HL-60; in assay [2]) was over 100 µg/mL each time.

With `C=C1C(=O)O[C@H]2[C@H]1[C@@H](O)[C@H](OC(=O)CC(C)C)[C@H](C)CCC(=O)[C@](C)(O)[C@@H]2OC(=O)C(C)CC` (stereo not given in full), the IC50 was 29.7 µg/mL (≈ 61.5 µM) in assay [1], 10.3 µg/mL (≈ 21.3 µM) in the assay on HL-60 and 57.5 µg/mL (≈ 119 µM) in assay [2].

Take `CC(C)=CC[C@@H](O)[C@@H](C)CCC/C(C)=C/CC/C(C)=C/CO`: the half-inhibitory concentration (IC50) in assay [1] was over 100 µg/mL; with HL-60, 42.4 µg/mL (≈ 137 µM); in assay [2] it was over 100 µg/mL.

For `CC(=O)OC/C=C(\C)CC/C=C(/CCC[C@H](C)[C@H](O)CC=C(C)C)COC(C)=O`, the IC50 stood at 12.5 µg/mL (≈ 30.6 µM) in assay [1], 20.2 µg/mL (≈ 49.4 µM) in the assay with HL-60 and 31.3 µg/mL (≈ 76.6 µM) in assay [2].

`C=C1C(=O)O[C@H]2[C@H]1[C@@H](O)[C@H](OC(=O)CC(C)C)[C@H](C)CCC(=O)[C@](C)(O)[C@@H]2OC(=O)C(C)C`: the results for the half-inhibitory concentration (IC50) (in assay [1]; in the assay with HL-60; in assay [2]) were 44.8 µg/mL (≈ 95.6 µM), 1.7 µg/mL (≈ 3.63 µM) and 23.1 µg/mL (≈ 49.3 µM), respectively.

`C=C1C(=O)O[C@H]2[C@H]1[C@@H](OC(=O)C(C)C)C(=O)[C@H](C)CCC[C@](C)(O)[C@@H]2OC(=O)C(C)C` [INCASPITOLIDE A]: the results for the half-inhibitory concentration (IC50) (in assay [1]; with HL-60; in assay [2]) were 97.1 µg/mL (≈ 221 µM), 11.8 µg/mL (≈ 26.9 µM) and 86.4 µg/mL (≈ 197 µM), respectively.

As to `C=C1C(=O)O[C@H]2[C@H]1[C@@H](O)[C@H](OC(=O)C(C)C)[C@H](C)CCC(=O)[C@](C)(O)[C@@H]2OC(=O)C(C)C` [INCASPITOLIDE D], the IC50 in assay [1] worked out at 62.5 µg/mL (≈ 138 µM); in the assay with HL-60 it was 14.3 µg/mL (≈ 31.5 µM); in assay [2], 95.7 µg/mL (≈ 211 µM).

Consider `CC[C@]1(O)C[C@H]2CN(CCc3c([nH]c4ccccc34)[C@@](C(=O)OC)(c3cc4c(cc3OC)N(C=O)[C@H]3[C@@](O)(C(=O)OC)[C@H](OC(C)=O)[C@]5(CC)C=CCN6CC[C@]43[C@@H]65)C2)C1.O=S(=O)(O)O` [VINCRISTINE SULFATE], for which the concentration for half-maximal inhibition (IC50) in assay [1] was found to be 26.7 µg/mL; with HL-60, 11.2 µg/mL; in assay [2], 28.4 µg/mL.
